Experimental data gathered from unrelated publications.
Each line is one published result; the experiments were not run side by side.
Target: Ephrin type-B receptor 6 (EPHB6, Homo sapiens, UniProt O15197)
Residues used in one study (O15197 32-1021): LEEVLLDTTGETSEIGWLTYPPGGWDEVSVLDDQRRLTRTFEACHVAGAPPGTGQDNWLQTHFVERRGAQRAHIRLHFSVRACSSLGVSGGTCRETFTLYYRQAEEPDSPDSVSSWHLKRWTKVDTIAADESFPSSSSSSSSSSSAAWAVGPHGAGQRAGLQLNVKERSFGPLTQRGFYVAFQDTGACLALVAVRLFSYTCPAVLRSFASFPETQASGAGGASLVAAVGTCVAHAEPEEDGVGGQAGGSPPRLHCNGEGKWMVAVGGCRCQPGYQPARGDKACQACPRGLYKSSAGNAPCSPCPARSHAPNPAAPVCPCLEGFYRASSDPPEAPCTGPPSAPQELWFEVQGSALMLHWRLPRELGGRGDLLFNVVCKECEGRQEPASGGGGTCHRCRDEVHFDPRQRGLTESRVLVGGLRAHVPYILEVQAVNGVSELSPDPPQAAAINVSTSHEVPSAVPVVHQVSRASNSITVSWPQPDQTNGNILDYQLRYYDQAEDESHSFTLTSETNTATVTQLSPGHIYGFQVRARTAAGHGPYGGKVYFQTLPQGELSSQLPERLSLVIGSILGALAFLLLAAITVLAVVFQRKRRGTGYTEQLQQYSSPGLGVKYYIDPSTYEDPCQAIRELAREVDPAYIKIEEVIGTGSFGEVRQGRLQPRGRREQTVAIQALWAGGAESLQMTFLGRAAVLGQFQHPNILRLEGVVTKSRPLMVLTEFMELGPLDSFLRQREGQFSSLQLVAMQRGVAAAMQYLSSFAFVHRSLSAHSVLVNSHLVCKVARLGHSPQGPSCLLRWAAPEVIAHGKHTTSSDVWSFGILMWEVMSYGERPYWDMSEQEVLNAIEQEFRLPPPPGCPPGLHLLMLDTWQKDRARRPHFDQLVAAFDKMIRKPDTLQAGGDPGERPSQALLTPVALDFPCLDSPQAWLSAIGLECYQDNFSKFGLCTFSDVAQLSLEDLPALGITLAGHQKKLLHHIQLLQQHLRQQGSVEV

O=C(NCCCN1CCOCC1)c1ccc(Nc2nccc(-c3cc4ccccc4s3)n2)cc1  remaining binding (binding, competition with immobilised ligand; 1 µM): 18%
CNC(=O)[C@@H]1CC[C@@H](n2c(-c3ccc4cnccc4c3)nc3ccc(C(=O)NCc4cccc(C(N)=O)c4)cc32)C1  remaining binding (binding, competition with immobilised ligand; 1 µM): 100%
Cc1nc(N2CC[C@@H](O)C2)ncc1-c1cc(C(F)(F)F)cc2[nH]ncc12  remaining binding (binding, competition with immobilised ligand; 1 µM): 36%
O=C(NCCCN1CCOCC1)c1ccc(Nc2ncc(Cl)c(-c3ccc(Cl)s3)n2)cc1  remaining binding (binding, competition with immobilised ligand; 1 µM): 13%
C[C@H](NC(=O)c1cnc2n1[C@](C)(Cc1ccc(C#N)cc1)C(=O)N2c1cc(Cl)c(F)c(Cl)c1)C(=O)NC1(c2ccccn2)CC1  remaining binding (cell-free assay, competition with immobilised ligand; 1 µM): 100%
Cc1cnc(Nc2ccc(C(=O)N3CCC(N4CCCC4)CC3)cc2)nc1-c1cc2ccccc2s1  remaining binding (binding, competition with immobilised ligand; 1 µM): 3.3%
c1cnn2ncc(-c3ccnc(N4CCC45COC5)n3)c2c1  remaining binding (binding; 1 µM): 63%
C=CC(=O)N1CCC(C(=O)NCC(=O)N2CCN(c3nc(-c4cnc(N)nc4C(F)F)nc(N4CCOCC4)n3)CC2)CC1  remaining binding (binding, competition with immobilised ligand; 1 µM): 65%
F[C@@H]1CCN(c2nccc(-c3cnn4ncccc34)n2)C1  remaining binding (binding; 1 µM): 100%
CN(c1ccnc(CNc2nc(Nc3ccc4c(c3)CC(=O)N4)ncc2C(F)(F)F)n1)S(C)(=O)=O  remaining binding (cell-free assay, competition with immobilised ligand; 1 µM): 54%
COc1cnc(Nc2cccc(S(N)(=O)=O)c2)nc1N1CCN(c2ccccc2)C(=O)C1  remaining binding (binding, competition with immobilised ligand; 1 µM): 90%
O=C(Nc1c[nH]nc1C(=O)NC1CCNCC1)c1cc(F)cc(F)c1  remaining binding (binding, competition with immobilised ligand; 1 µM): 100%
Cc1cnn2ncc(-c3ccnc(N(C)C)n3)c2c1  remaining binding (binding; 1 µM): 80%
O=C(Nc1cccnn1)N1CCC(=Cc2cccc(Oc3ccc(C(F)(F)F)cn3)c2)CC1  remaining binding (cell-free assay, competition with immobilised ligand; 1 µM): 100%
C[C@@H]1CCN(c2nccc(-c3cnn4ncccc34)n2)C1  remaining binding (binding; 1 µM): 93%
CC(=O)N1CCC(c2ccc(C(=O)NC3=NCCN3)cc2C(F)(F)F)CC1  remaining binding (cell-free assay, competition with immobilised ligand; 1 µM): 100%
N[C@@H]1CCN(c2nccc(-c3cnn4ncccc34)n2)C1  remaining binding (binding; 1 µM): 52%
O=C(O)[C@@H]1[C@@H](Cn2nnc3ccccc3c2=O)CC[C@H]1C(=O)c1ccc(OCCC2CCOCC2)cc1  remaining binding (cell-free assay, competition with immobilised ligand; 1 µM): 100%
FC(F)(F)Oc1cccc(-c2cnc3ccc(-c4ccncc4)nn23)c1  remaining binding (cell-free assay, competition with immobilised ligand; 5 µM): 9.3%
c1cncc(-c2cccc(Nc3nccc(NC4CCCCC4)n3)c2)c1  remaining binding (binding, competition with immobilised ligand; 10 µM): 1.6%
O=C(Nc1cccnn1)N1CC(C/C=C/c2cncc(Oc3ccc(C(F)(F)F)cn3)n2)C1  remaining binding (cell-free assay, competition with immobilised ligand; 1 µM): 87%
COc1ccnn2ncc(-c3ccnc(N(C)C)n3)c12  remaining binding (binding; 1 µM): 27%
